Reference: ChEMBL document CHEMBL4689842, “EUbOPEN Chemogenomics Library wave 1” (2021)
“And” between values parts separate entries of the source, which are not always exact repeats. Equal entries are not always repeated.

System: U2OS
Assay: Multiplex assay against U2OS
Assay type: toxicity, cell-based
Details: human, 1 µM, compound concentration 1 uM
Procedure, shortened: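 At seeding, live cells were stained with Hoechst33342, BioTracker Green Microtubule Cytoskeleton Dye, MitoTracker Red and Annexin V Alexa Fluor 680. After compound addition they were imaged on a CQ1 microscope at 37°C and 5% CO2, and CellPathfinder machine-learning gating sorted them into Hoechst high-intensity objects or normal cells, with normal cells further split into healthy, pyknosed or fragmented nuclei and pyknosed cells into mitotic or apoptotic. Tubulin, mitochondrial-mass and membrane-permeability phenotypes are given as per cents of cells with healthy nuclei.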

CN([C@@H](Cc1ccc(OS(=O)(=O)c2cccc3cnccc23)cc1)C(=O)N1CCN(c2ccccc2)CC1)S(=O)(=O)c1cccc2cnccc12
Population Apoptotic (%) (12 h, replicate 1): 52% and 61% | Population Fragmented Nuclei (%) (12 h, replicate 1): 3% and 2% | Population Healthy Nuclei (%) (12 h, replicate 1): 83% and 89% | Population Hoechst High Intensity Objects (%) (12 h, replicate 1): 1% | Population Membrane Permeable-Phenotype (%) (12 h, replicate 1): 38% and 75% | Population Mitochondria Different-Phenotype (%) (12 h, replicate 1): 32% and 23% | Population Mitotic Cells (%) (12 h, replicate 1): 47% and 38% | Population Normal (%) (12 h, replicate 1): 98% | Population Pyknosed Nuclei (%) (12 h, replicate 1): 12% and 7% | Population Tubulin-Different-Phenotype (%) (12 h, replicate 1): 99% | Total Cell Count (12 h, replicate 1): 150 and 181 | Population Apoptotic (%) (12 h, replicate 2): 25% and 40% | Population Fragmented Nuclei (%) (12 h, replicate 2): 16% and 6% | Population Healthy Nuclei (%) (12 h, replicate 2): 74% and 79% | Population Hoechst High Intensity Objects (%) (12 h, replicate 2): 13% and 15% | Population Membrane Permeable-Phenotype (%) (12 h, replicate 2): 33% and 69% | Population Mitochondria Different-Phenotype (%) (12 h, replicate 2): 46% and 45% | Population Mitotic Cells (%) (12 h, replicate 2): 75% and 60% | Population Normal (%) (12 h, replicate 2): 86% and 84% | Population Pyknosed Nuclei (%) (12 h, replicate 2): 9% and 13% | Population Tubulin-Different-Phenotype (%) (12 h, replicate 2): 100% | Total Cell Count (12 h, replicate 2): 104 and 101 | Population Apoptotic (%) (24 h, replicate 1): 69% and 58% | Population Fragmented Nuclei (%) (24 h, replicate 1): 4% and 5% | Population Healthy Nuclei (%) (24 h, replicate 1): 75% and 73% | Population Hoechst High Intensity Objects (%) (24 h, replicate 1): 2% and 1% | Population Membrane Permeable-Phenotype (%) (24 h, replicate 1): 25% and 68% | Population Mitochondria Different-Phenotype (%) (24 h, replicate 1): 55% | Population Mitotic Cells (%) (24 h, replicate 1): 30% and 41% | Population Normal (%) (24 h, replicate 1): 97% and 98% | Population Pyknosed Nuclei (%) (24 h, replicate 1): 20% and 21% | Population Tubulin-Different-Phenotype (%) (24 h, replicate 1): 98% and 99% | Total Cell Count (24 h, replicate 1): 154 and 198 | Population Apoptotic (%) (24 h, replicate 2): 57% and 53% | Population Fragmented Nuclei (%) (24 h, replicate 2): 15% and 12% | Population Healthy Nuclei (%) (24 h, replicate 2): 68% | Population Hoechst High Intensity Objects (%) (24 h, replicate 2): 12% and 9% | Population Membrane Permeable-Phenotype (%) (24 h, replicate 2): 32% and 54% | Population Mitochondria Different-Phenotype (%) (24 h, replicate 2): 62% and 70% | Population Mitotic Cells (%) (24 h, replicate 2): 42% and 46% | Population Normal (%) (24 h, replicate 2): 87% and 90% | Population Pyknosed Nuclei (%) (24 h, replicate 2): 15% | Population Tubulin-Different-Phenotype (%) (24 h, replicate 2): 100% | Total Cell Count (24 h, replicate 2): 99 and 102
